Screening results as filed in PubChem.
Lipid droplet – hepatic lipid droplet formation modulation; AML12 mouse hepatocytes, oleate lipid droplets, BODIPY imaging; inhibition, % at 6.5 µM; actives 0.4% (n = 240,000);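 active = lipid droplet intensity inhibited by at least 50%, with more than 500 cells counted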
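Material – mouse AML12 hepatocyte cell line, fixed after treatment · Compound dosing – one dose, 6.5 µM compound · Times – compound with oleate, overnight · Measured by – Image-based BODIPY and DAPI two-channel analysis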
H9c2 TAG inh – triacylglycerol accumulation inhibition | H9c2 cells, Nile Red lipid (TAG) fluorescence; cells loaded with 200 µM oleic acid | inhibition, % at 12.5 µM | actives 0.66% (n = 230,000) | AID 651582;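 active = pattern-corrected inhibition of lipid staining of at least 50% with the nuclear-stain viability signal not falling by more than 50%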;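 note: 0% = DMSO wells and 100% = triacsin C control wells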
NTR1 agonist – agonists of human neurotensin receptor NTR1; P30989; actives 0.17% (n = 330,000); NTR1-U2OS beta-arrestin-GFP spot imaging, agonist mode; activation, % at 20 µM;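 active = activation at or above 40% of the spot to cytoplasm intensity ratio, with at least 20 cells analyzed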;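 note: 0% = DMSO without peptide and 100% = 100 nM NTR1 peptide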
Target sequence (P30989 whole entry, looked up): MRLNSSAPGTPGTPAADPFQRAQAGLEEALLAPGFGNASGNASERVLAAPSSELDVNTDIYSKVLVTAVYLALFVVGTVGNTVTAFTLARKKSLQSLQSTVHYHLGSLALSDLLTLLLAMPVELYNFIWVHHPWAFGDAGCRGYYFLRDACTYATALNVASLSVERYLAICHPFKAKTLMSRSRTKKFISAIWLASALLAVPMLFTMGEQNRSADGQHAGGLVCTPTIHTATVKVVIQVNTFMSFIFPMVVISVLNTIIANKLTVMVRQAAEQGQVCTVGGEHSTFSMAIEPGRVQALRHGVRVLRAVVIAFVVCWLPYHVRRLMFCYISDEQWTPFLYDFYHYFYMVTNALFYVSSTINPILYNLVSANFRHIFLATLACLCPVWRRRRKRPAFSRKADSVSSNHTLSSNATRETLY
Beta2AR agonist – activates human beta-2 adrenergic receptor causing internalization. P07550. response, % (concentration not given with the values). actives 0.43% (n = 340,000). Am2.2-beta2AR cells, FAP receptor internalization, flow cytometry. AID 504454;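 active = response above a set limit, near 3 SD of response in nonfluorescent compounds, cut at about 42% in these data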
GRK2 aptamer HTS – inhibitors of human GRK2 displacing RNA aptamer; P25098; bead flow cytometry, FAM-aptamer displacement from GRK2; inhibition of aptamer binding, % at 10 µM; actives 0.59% (n = 330,000);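 active = inhibition of aptamer binding above 40%, roughly 3 SD of noise, on plates passing a quality check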;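 note: median bead fluorescence of bound FAM aptamer so fluorescent compounds give negative values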
Arr AP2 block – blocks beta-arrestin peptide binding to AP2 adaptin; FITC-arrestin peptide / GST-AP2 beads, flow cytometry; AP2 beta2 appendage carries R879A mutation; inhibition, % at 10 µM; actives 0.31% (n = 340,000);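 active = inhibition above a set limit, near 3 SD of compounds lacking own fluorescence, cut at about 54% in these data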;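 note: plate controls were DMSO wells for no effect and 5 µM unlabelled arrestin peptide for full effect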
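Material – AP2 appendage R879A on GSH beads · Buffer or medium – PBS with 0.05% Tween 20 and 0.1% BSA · Probe or stimulus – fluorescein-tagged arrestin peptide at 50 nM final · Incubation – compound with beads 12 min RT, then probe 1 h RT · Detection – high-throughput flow cytometry of beads, ex 488, em 535 nm · Evaluation – percent response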
Hep lipid conf – hepatic lipid droplet formation inhibition, confirmed; actives 65% (n = 870); shares compounds with Lipid droplet; AML12 mouse hepatocytes, BODIPY lipid droplet imaging; droplets induced with 100 µM oleic acid; inhibition, % at 5.2 µM;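 active = inhibition of lipid droplet metric at least 50%, with more than 300 cells in each of four replicates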;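 note: plate controls were DMSO with oleic acid for no effect and 5 µM Triacsin-C for full effect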
AML12 tox img – toxic to AML12 mouse hepatocytes in counter-screen | shares compounds with Lipid droplet | DAPI nuclear morphology cytotoxicity imaging; stronger effect = higher value; cells fed 100 µM oleate overnight | z-score at 5 µM | actives 3% (n = 870); in the data active = z-score above about 6.3;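 note: compound exposure lasted overnight at 37 °C before fixation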
AML12 tox conf – confirmation of cytotoxicity in AML12 mouse hepatocytes; shares compounds with Lipid droplet; AML12 mouse hepatocyte viability, ATP luminescence; cells loaded with 100 µM oleic acid; cytotoxicity, % at 50 µM; 530 tested, under 10 active; AID 463219;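 active = cytotoxicity above 50% in each of four replicates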;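 note: compound exposure lasted overnight at 37 °C before the ATP read; 0% = DMSO-treated cells and 100% = wells with no cells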
The depositor's hits bear a star; · = no result shown. In the library only some 2% were active in any assay of this set; here they are far more common.

SMILES	Lipid droplet	H9c2 TAG inh	NTR1 agonist	Beta2AR agonist	GRK2 aptamer HTS	Arr AP2 block	Hep lipid conf	AML12 tox img	AML12 tox conf
CS(=O)(=O)N(CC(=O)Nc1ccc2c(c1)OCO2)Cc1ccccc1	54*	·	-1	7	1	-8	69	-0.96	7
Cn1ncc(Br)c1C(=O)NC1CCCCC1	-5	·	2	15	0	6	·	·	·
CCCCNC(=O)c1ccc2c(c1)N(C)C(=O)c1ccccc1S2	78*	·	-1	-4	0	-23	71*	0.54	13
COc1ccc(CNC(=O)CNC(C)c2ccc(F)cc2)cc1 (configuration not stated)	·	·	-1	9	3	6	·	·	·
CC(C)Oc1ccc(C(=O)OC(C)C(=O)Nc2nc(-c3cccc([N+](=O)[O-])c3)cs2)cc1 (configuration not stated)	91*	·	1	8	1	-2	97*	0.34	10
CCOc1nc(-c2ccncc2)nc2ccccc12	53*	12	3	-3	2	12	32	-0.32	·
CN1C(=O)/C(=C2\SC(N3CCCCCC3)=NC2=O)c2ccccc21	24	·	5	-18	0	7	·	·	·
Cc1cc(C(=O)N2CCN(c3ccccc3)CC2)no1	·	·	1	5	0	7	·	·	·
Cc1ccc(-n2nc3c(=O)n(CC(=O)NC(C)CCc4ccccc4)nc(C)c3c2C)cc1 (configuration not stated)	88*	·	0	5	0	-8	77*	-0.48	5
Cc1nn(Cc2ccc(F)cc2)c(C)c1NC(=O)C1c2ccccc2Oc2ccccc21	62*	·	3	1	0	-3	92*	-0.1	-1
CCC(C)(C)NC(=O)C(c1ccc(C)cc1)N(CC1CCCO1)C(=O)CCC(=O)Nc1ccccn1 (configuration not stated)	61*	·	0	-13	2	-14	51	-0.15	·
O=C(Cc1cccc2ccccc12)Nc1nc(-c2cccc([N+](=O)[O-])c2)cs1	68*	·	0	8	2	13	100*	-1	31
NC(Cc1ccc(F)cc1)c1csc(Nc2ccc(S(N)(=O)=O)cc2)n1 (configuration not stated)	·	-9	·	·	·	·	·	·	·
Cc1ccc(CNC(=O)c2ccc(N3CCC4(CC3)CC(c3ccccc3)=NO4)c(N)c2)cc1	52*	24	11	-12	5	4	89*	-0.92	20
CC(=O)c1cccc(CN2CCCC(C(=O)Nc3ccc(-c4ccco4)cc3)C2)c1 (configuration not stated)	-7	4	0	12	0	5	·	·	·
Cc1cccc(C)c1OCc1cc(C(=O)N2CCN(Cc3nccn3C)CC2)no1	7	·	0	-4	0	-5	·	·	·
Cc1cc(C)cc(NC(=O)N2CCC(C(=O)c3ccc(F)cc3)CC2)c1	67*	·	-1	1	0	-23	96*	0.074	13
COC(=O)COc1cccc(NC(=O)c2ccc(Cl)cc2)c1	51*	0	-1	5	7	-26	28	0.47	·
COc1cc(CN2CCC(C(=O)NC(c3ccc(F)cc3)c3ccc4ccccc4n3)CC2)cc(OC)c1 (configuration not stated)	·	48	·	·	·	·	·	·	·
CCCn1c(SC(C)C(=O)NCC2CCCO2)nc2sc(CC)cc2c1=O (configuration not stated)	2	6	1	-17	0	19	·	·	·
CC1CN(C(=O)Cn2cc(SCC(=O)N3CCOCC3)c3ccccc32)CC(C)O1 (configuration not stated)	-10	21	2	5	0	4	·	·	·
O=C(O)CSc1nnc(-c2ccc(Cl)cc2Cl)n1-c1ccc(Br)cc1	6	·	-1	1	2	-3	·	·	·
COc1ccc(CCn2c(C3CCCCC3)nc3c(c(=O)c4ccccc4n3C)c2=O)cc1	-2	-11	34	1	1	-15	·	·	·
O=C(NC(=S)Nc1ccccn1)c1ccc(-c2ccccc2)cc1	94*	-14	4	-5	0	25	16	-0.62	·
C[C@@H]1CN([C@H](C)CO)C(=O)CCCn2cc(nn2)CO[C@H]1CN(C)C(=O)Cc1ccccc1	·	19	·	·	·	·	·	·	·
SMILES	Lipid droplet	H9c2 TAG inh	NTR1 agonist	Beta2AR agonist	GRK2 aptamer HTS	Arr AP2 block	Hep lipid conf	AML12 tox img	AML12 tox conf
CCN1C(=O)c2ccccc2Sc2ccc(C(=O)NCCC(C)C)cc21	95*	·	2	-5	0	31	98*	0.8	·
CCOc1ccccc1NC(=O)c1cccc(NC(=O)C2CCCC2)c1	63*	·	6	10	0	-14	95*	0.46	4
Cc1cc(OCC(=O)NC2CC2)c2c(C)cc(=O)oc2c1	61*	·	0	-7	1	-1	-12	-0.82	·
CCN(CC)C(=O)[C@H]1CC(CC(=O)NC/C=C(\C)CCC=C(C)C)C(=O)N2CCc3c([nH]c4ccccc34)[C@]12C (some centres not stated)	·	24	17	1	3	1	·	·	·
Cc1c([N+](=O)[O-])c(C(=O)NC2CCCCC2)nn1C	30	8	0	-5	2	-15	·	·	·
COc1ccc2nc(-c3ccccc3)cc(C(=O)OCC(=O)N3CCCCC3)c2c1	·	-3	6	5	1	28	·	·	·
CCOC(=O)c1ccc(NC(=O)CSc2nc3c(c(=O)n2-c2ccccc2OC)SCC3)cc1	87*	48	-2	-4	1	-7	105*	-0.5	2
COc1ccc(/C(O)=C2/C(=O)C(=O)N(CCCN3CCOCC3)C2c2ccc(Cl)cc2)cc1 (configuration not stated)	·	2	·	·	·	·	·	·	·
COc1cc([C@@H]2C[C@H]3CN(c4ccccc4)C(=O)[C@]34CCCN24)cc(OC)c1OC	3	5	0	-3	0	8	·	·	·
CCOc1cc2c(cc1OCC)C(c1ccc(OC)cc1)N(c1ccccc1)C(=O)C2 (configuration not stated)	51*	·	1	-8	1	19	60*	-1	2
CC(=O)c1ccc(Nc2nc(=O)c3cccnc3s2)cc1	77*	·	-2	-6	1	3	20	-0.77	·
COc1ccc(N(C(=O)c2snc(C(N)=O)c2N)C(C(=O)NC2CCCC2)c2cccs2)c(OC)c1 (configuration not stated)	9	·	2	0	1	10	·	·	·
